# Assay results published in PubChem BioAssay.
# Active and inactive are the calls of the source.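 Rule for the calls, unless noted: active = viability loss from added drug above about 55%, and viability with drug at most 40%, in both replicates (limit read from the data, passing the limit was not always enough); inconclusive = both conditions met in only one replicate; inactive = neither replicate meets both conditions.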
# Legend:
# [1] = SK-BR-3 cell growth inhibitors, pilot screen, 24 h, human (AID 572;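 active = viability at or below 10% of carrier control in both of two separate runs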;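 note: compound exposure lasted between 18 and 24 h rather than exactly 24 h; 100% = carrier-treated control wells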); conditions: SK-BR-3 viability, CellTiter-Glo luminescence, at 10 µM, stronger effect = lower value
# [2] = HUVEC growth inhibition – cell-based, human, primary screen (AID 575;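 active = viability at or below 30% in both replicate assays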;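 note: 100% = median of untreated cell wells with 0.1% DMSO on each plate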); conditions: HUVEC proliferation, CellTiter-Glo luminescence, 72 h; at 10 µM; stronger effect = lower value
# Procedure, shortened: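 Timing: 72 h treatment at 37 °C; material: HUVEC primary cells; technique: CellTiter-Glo luminescence measuring cellular ATP; controls: vehicle and MePR control wells; measure: percent of median DMSO-control luminescence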
# [3] = growth inhibitors of H69AR lung tumor, primary screen, human, duplicate replicates (AID 580;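 active = viability at or under a set limit in both replicates, limit being median viability minus 3 SD, cut at about 48% in these data, passing the limit was not always enough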;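 note: 100% = mean luminescence of untreated wells and 0% = no signal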); conditions: H69AR lung tumor cells viability, ATP luminescence, 72 h; at 10 µM; stronger effect = lower value
# [4] = reversal of MRP1-mediated doxorubicin resistance, pilot screen, H69AR cells, doxorubicin co-treatment (AID 601); conditions: CellTiter-Glo, 72 h, at 10 µM; for differential viability (reversal): stronger effect = higher value
# [5] = 384-well plate pilot, post-Golgi transport modulator project, inhibition of yeast transport mutant growth (AID 636; in the data active = inhibition above about 31%); conditions: absorbance 615 nm, about 18 h, stronger effect = higher value
# [6] = growth suppression of yeast trafficking mutant, preliminary HTS, modulators of trafficking downstream of Golgi apparatus project, 1536-format plate, OD 615 nm (AID 637; in the data active = inhibition above about 30%); conditions: yeast transport mutant growth, absorbance 615 nm, 18 h; stronger effect = higher value
# [7] = H69AR cells + 2 uM doxorubicin, measured here: viability with 2 uM doxorubicin, stronger effect = lower value
# [8] = H69AR cells, compound alone cytotoxicity
SMILES,viability [1],viability [2],viability [3],differential viability (reversal) ([4]; H69AR cells + 2 uM doxorubicin),"viability [4, 7] [%]","viability [4, 8] [%]",inhibition [5],inhibition [6]
Nc1nc(N)c2nc(-c3ccccc3)c(N)nc2n1,128% (inactive),90.5% (inactive),73.3% (inactive),-4.71% (inactive),78,73.3,-2.08% (inactive),1.5% (inactive)
O=C(O)COc1cccc(NC(=O)C2CCCO2)c1 (stereo not drawn),81% (inactive),102% (inactive),93.3% (inactive),-10.7% (inactive),104,93.3,0.14% (inactive),10.9% (inactive)
CCCCOc1ccc(C(=O)Nc2ccc(N3CCN(C(C)=O)CC3)cc2)cc1,81% (inactive),88.8% (inactive),94.4% (inactive),-11.3% (inactive),106,94.4,-1.78% (inactive),0.91% (inactive)
COc1ccc(C2c3c(oc4ccccc4c3=O)C(=O)N2Cc2ccncc2)cc1OC (stereo not drawn),91% (inactive),96.7% (inactive),93.7% (inactive),-2.17% (inactive),95.8,93.7,-7.84% (inactive),0.18% (inactive)
CCn1cc(C2Nc3ccccc3C(=O)N2O)c(C)n1 (stereo not drawn),93% (inactive),126% (inactive),90% (inactive),-0.465% (inactive),90.5,90,-5.27% (inactive),-2.91% (inactive)
Nc1nnc(SCc2cc3c(cc2Cl)OCO3)s1,118% (inactive),94.4% (inactive),99.7% (inactive),14.4% (inactive),85.2,99.7,-2.47% (inactive),-1.13% (inactive)
C1CNCCNCCNCCN1,101% (inactive),113% (inactive),95.7% (inactive),0.16% (inactive),95.5,95.7,-0.26% (inactive),2.83% (inactive)
Cc1ccn2cc(CCNC(=O)CC(C)(C)C)nc2c1,89% (inactive),113% (inactive),97.9% (inactive),9.27% (inactive),88.6,97.9,-4.19% (inactive),-2.36% (inactive)
CCOc1ccc(CCNc2nc3c(c(=O)n(C)c(=O)n3C)n2CC)cc1OCC,108% (inactive),101% (inactive),88.9% (inactive),1.88% (inactive),87,88.9,-1.73% (inactive),3.27% (inactive)
COc1ccc(C)cc1C(=O)CCC(=O)Nc1ccccc1N1CCOCC1,90% (inactive),54% (inactive),1.36% (active),-1.5% (inactive),2.85,1.36,-6.27% (inactive),1.31% (inactive)
Cc1ccc2c(c1)N(CC(=O)N1CCCCC1c1cccnc1)C(=O)CO2 (stereo not drawn),106% (inactive),99.8% (inactive),95% (inactive),-4.01% (inactive),99,95,-2.84% (inactive),-5.82% (inactive)
Cc1cc(C)cc(C(=O)N2CCC(C(N)=O)CC2)c1,91% (inactive),105% (inactive),97.2% (inactive),9.71% (inactive),87.5,97.2,-8.78% (inactive),0% (inactive)
CSc1nnc(-c2ccccc2)n1C,121% (inactive),102% (inactive),102% (inactive),6.17% (inactive),95.5,102,-8.36% (inactive),-0.55% (inactive)
Cc1ccc(NC(=O)CSc2nnc(-c3ccc(S(=O)(=O)N4CCOCC4)cc3)n2C)cc1,102% (inactive),104% (inactive),98.4% (inactive),3.83% (inactive),94.6,98.4,-3.33% (inactive),-1.64% (inactive)
CN1CCN(S(=O)(=O)c2ccc(NC(=O)Nc3cccc(Cl)c3)cc2)CC1,96% (inactive),4.34% (active),65% (inactive),-8.79% (inactive),73.8,65,-3.6% (inactive),1.31% (inactive)
Cc1ccccc1-n1nc(C)c2cc(C(=O)NCc3cccnc3)sc21,126% (inactive),74.1% (inactive),70.3% (inactive),10.8% (inactive),59.4,70.3,-1.95% (inactive),9.51% (inactive)
CN(Cc1ccc(-n2cccn2)cc1)C(=O)c1cnn2c1NC(c1ccco1)CC2C(F)(F)F (stereo not drawn),74% (inactive),82.3% (inactive),78.4% (inactive),-7.45% (inactive),85.8,78.4,2.88% (inactive),-0.36% (inactive)
O=C(Nc1ccon1)c1cc(-c2ccccc2)nc2ccccc12,91% (inactive),104% (inactive),96.2% (inactive),-3.19% (inactive),99.4,96.2,-5.95% (inactive),-3.27% (inactive)

SMILES,viability [1],viability [2],viability [3],differential viability (reversal) ([4]; H69AR cells + 2 uM doxorubicin),"viability [4, 7] [%]","viability [4, 8] [%]",inhibition [5],inhibition [6]
O=C(NC1(C(F)(F)F)C(=O)Nc2c1c(=O)[nH]c(=O)n2Cc1ccco1)C1CCCCC1 (stereo not drawn),106% (inactive),97.6% (inactive),97.9% (inactive),17.5% (inactive),80.4,97.9,-6.49% (inactive),-1.82% (inactive)
CN(CCc1ccccn1)c1ncnc2[nH]ncc12,102% (inactive),116% (inactive),97.6% (inactive),9.97% (inactive),87.6,97.6,-6.62% (inactive),-2.36% (inactive)
COc1cccc(C=Nc2ccc3c(c2)OCCO3)c1O,115% (inactive),79.2% (inactive),83% (inactive),-12% (inactive),95,83,1.95% (inactive),-0.33% (inactive)
C=CCOc1ccc(C2/C(=C(\O)c3c(C)[nH]c(C(=O)OC)c3C)C(=O)C(=O)N2CCN(C)C)cc1 (stereo not drawn),95% (inactive),82.7% (inactive),90.2% (inactive),-5.67% (inactive),95.9,90.2,0.52% (inactive),11.5% (inactive)
Cc1nn(-c2ccc(F)cc2)c2sc(C(=O)N3CCCCCC3)cc12,93% (inactive),92% (inactive),78.8% (inactive),-14% (inactive),92.8,78.8,-2.7% (inactive),12.2% (inactive)
COCCCNC(=O)CCn1c(=O)c2ccccc2n(CC(=O)Nc2ccc(C)cc2C)c1=O,101% (inactive),106% (inactive),87.1% (inactive),7.22% (inactive),79.9,87.1,1.3% (inactive),-5.41% (inactive)
O=C(c1cccs1)N(Cc1ccco1)Cc1cc2ccccc2[nH]c1=O,86% (inactive),110% (inactive),82.2% (inactive),-6.47% (inactive),88.7,82.2,4.19% (inactive),-4.91% (inactive)
CSc1ccccc1NC(=O)CN(c1ccccc1)S(=O)(=O)N(C)C,83% (inactive),98.3% (inactive),87.7% (inactive),2.04% (inactive),85.7,87.7,-8.49% (inactive),0.18% (inactive)
O=C(O)C1C2C=CC(C3CC23)C1C(=O)NCCc1ccccc1 (stereo not drawn),101% (inactive),89.7% (inactive),98% (inactive),6.28% (inactive),91.7,98,-5.81% (inactive),-3.93% (inactive)
COC(=O)C1=C(N)Oc2cc(C)n(Cc3ccncc3)c(=O)c2C1c1cccnc1 (stereo not drawn),113% (inactive),86% (inactive),88.4% (inactive),3.73% (inactive),84.6,88.4,-7.4% (inactive),0.97% (inactive)
c1coc(-c2nnc(-c3cccs3)o2)c1,106% (inactive),110% (inactive),102% (inactive),14% (inactive),87.9,102,-5.33% (inactive),0% (inactive)
c1ccc(Cn2ncc3c2ncn2c(-c4ccncc4)nnc32)cc1,99% (inactive),95.3% (inactive),95% (inactive),-1.95% (inactive),96.9,95,-8.77% (inactive),-6.77% (inactive)
O=C(NO)c1ccccc1O,109% (inactive),86.7% (inactive),105% (inactive),23.1% (inactive),81.8,105,-1.95% (inactive),6.83% (inactive)
NS(=O)(=O)c1ccc(NC(=O)CSc2nnc(Cc3cccs3)n2-c2ccccc2)cc1,57% (inactive),93.6% (inactive),93.3% (inactive),4.08% (inactive),89.2,93.3,-7.53% (inactive),2.18% (inactive)
CCOC(=O)N1CCN(C(=O)c2ccc3c(=O)n(Cc4ccc(OC)cc4)c(=S)[nH]c3c2)CC1,99% (inactive),64.6% (inactive),72.5% (inactive),47.4% (inactive),25.1,72.5,-0.13% (inactive),-5.08% (inactive)
Cc1nc2ccc(F)cc2cc1C(=O)NCC1CCCO1 (stereo not drawn),89% (inactive),90.3% (inactive),85.2% (inactive),-12.1% (inactive),97.3,85.2,-8.9% (inactive),3.27% (inactive)
COc1ccc(NC(=O)c2oc3ccccc3c2NC(=O)c2ccco2)cc1,90% (inactive),88.8% (inactive),78.4% (inactive),-0.385% (inactive),78.8,78.4,-4.59% (inactive),-4.92% (inactive)
Cc1noc(C)c1CSc1nnc2scc(-c3ccc(Cl)cc3)n12,88% (inactive),113% (inactive),91.6% (inactive),4.96% (inactive),86.7,91.6,-8.63% (inactive),1.13% (inactive)
